ChEMBL document CHEMBL2150917, “Lignopurines: a new family of hybrids between cyclolignans and purines. Synthesis and biological evaluation” (2012)
Active and inactive are the calls of the source. No cut-off for these calls is given here.

Tests used:
MDA-MB-231 = assay: Growth inhibition of human MDA-MB-231 cells after 72 hrs by SRB assay; type: functional; details: MDA-MB-231, 72 h
In short: (§1)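 Cells seeded at 5×10^3/well in RPMI and attached for 18 h drug-free. Samples added in DMSO/H2O 3:7 for 72 h exposure. Cells then fixed with cold TCA for 60 min at 4 °C, stained with 0.4% SRB in 1% acetic acid for 10 min, stain solubilized in Tris and read at 490 nm. GI50 from 100×[(T−T0)/(C−T0)]=50; mean of triplicates.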

HT-29 = assay: Growth inhibition of human HT-29 cells after 72 hrs by SRB assay; type: functional; details: HT-29, 72 h; in short: as §1
A549 = assay: Growth inhibition of human A549 cells after 72 hrs by SRB assay; type: functional; details: A549, 72 h; in short: as §1
HeLa [1] = assay: Induction of cell cycle arrest in human HeLa cells assessed as accumulation at G2/M phase at 1 uM after 24 hrs by propidium iodide staining-based FACS flow cytometry; type: functional
In short: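 Mycoplasma-negative HeLa cells in DMEM with 10% heat-inactivated FCS, 2 mM L-glutamine, penicillin/streptomycin, 37 °C, 5% CO2; exposed to 1 µM for 24 h alongside untreated controls. 3–5×10^5 cells fixed overnight in 70% ethanol at 4 °C, PBS-washed, 1 h with 1 mg/mL RNase A plus 20 µg/mL propidium iodide at room temperature; flow cytometry for % G2/M; three independent experiments.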

HeLa [2] = assay: Disruption of microtubule network in human HeLa cells at 1 uM after 24 hrs by DAPI staining-based confocal laser scanning microscopy relative to control; type: cell-based
In short: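 HeLa cells in DMEM with 10% heat-inactivated FCS, 2 mM L-glutamine, penicillin/streptomycin, 37 °C, 5% CO2, grown on poly-L-lysine coverslips; 1 µM, 24 h. Fixed in 4% paraformaldehyde in HPEM (pH 6.6), 0.5% Triton X-100 permeabilized, anti-alpha-tubulin mouse mAb (1:150), Cy2 anti-mouse IgG, DAPI nuclei; confocal imaging versus untreated cells; at least three experiments.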

Compound	GI50 (MDA-MB-231) [nM]	GI50 (HT-29) [nM]	GI50 (A549) [nM]	Activity (HeLa [1])	Activity (HeLa [2])
CCCNCC1=Cc2cc3c(cc2[C@@H](c2cc(OC)c(OC)c(OC)c2)[C@@H]1C(=O)OCc1ccc(Cn2cnc4c(Cl)ncnc42)cc1)OCO3	1300	630	580	–	–
COc1cc(-c2c(C(=O)OCCCn3cnc4c(Cl)ncnc43)c(C=O)cc3cc4c(cc23)OCO4)cc(OC)c1OC	5000	2100	2000	Active	Active
COc1cc([C@@H]2c3cc4c(cc3C=C(C=O)[C@H]2C(=O)OCCCCCCn2cnc3c(Cl)ncnc32)OCO4)cc(OC)c1OC	3100	770	400	Active	Active
COc1cc([C@@H]2c3cc4c(cc3C=C(C=O)[C@H]2C(=O)OCCCn2cnc3c(Cl)ncnc32)OCO4)cc(OC)c1OC	2400	910	750	Active	Active
COC(=O)[C@@H]1C(C=O)=Cc2cc3c(cc2[C@H]1c1cc(OC)c(OC)c(OC)c1)OCO3 [PODOPHYLLIC ALDEHYDE]	200	39	60	–	–
COc1cc([C@@H]2c3cc4c(cc3[C@H](O)[C@@H](CO)[C@H]2C(=O)OCCCCCCBr)OCO4)cc(OC)c1OC	350	160	250	–	–
COc1cc([C@@H]2c3cc4c(cc3C=C(C=O)[C@H]2C(=O)OCCCBr)OCO4)cc(OC)c1OC	130	140	190	–	–
COc1cc([C@@H]2c3cc4c(cc3C=C(C=O)[C@H]2C(=O)OCc2ccc(Cn3cnc5c(Cl)ncnc53)cc2)OCO4)cc(OC)c1OC	810	51	29	Active	Active

More lines, in order of falling GI50 (MDA-MB-231), values ahead:

GI50 (MDA-MB-231) [nM]	GI50 (HT-29) [nM]	GI50 (A549) [nM]	Compound	Activity (HeLa [1])	Activity (HeLa [2])
7700	710	790	COc1cc([C@@H]2c3cc4c(cc3C=C(C=O)[C@H]2C(=O)OCCCn2cnc3cncnc32)OCO4)cc(OC)c1OC	Active	Active
7200	9400	2200	COc1cc([C@@H]2c3cc4c(cc3[C@@H](O[C@@H]3O[C@@H]5CO[C@@H](C)O[C@H]5[C@H](O)[C@H]3O)[C@H]3COC(=O)[C@H]23)OCO4)cc(OC)c1O [ETOPOSIDE]	–	–
5100	1200	1200	CCCNc1ncnc2c1ncn2CCCCCCOC(=O)[C@@H]1C(C=O)=Cc2cc3c(cc2[C@H]1c1cc(OC)c(OC)c(OC)c1)OCO3	Active	Active
3700	1700	1200	COc1cc([C@@H]2c3cc4c(cc3C=C(C=O)[C@H]2C(=O)OCCCCCCn2cnc3ncnc(Cl)c32)OCO4)cc(OC)c1OC	Active	Active
3500	2200	2300	CCCNCC1=Cc2cc3c(cc2[C@@H](c2cc(OC)c(OC)c(OC)c2)[C@@H]1C(=O)OCCCCCCn1cnc2c(Cl)ncnc21)OCO3	–	–
2400	530	310	COc1cc([C@@H]2c3cc4c(cc3C=C(C=O)[C@H]2C(=O)OCCCCCCn2cnc3cncnc32)OCO4)cc(OC)c1OC	Active	Active
1800	740	660	COc1cc([C@@H]2c3cc4c(cc3C=C(C=O)[C@H]2C(=O)OCCCCCCBr)OCO4)cc(OC)c1OC	–	–
740	90	59	CCC/N=C/C1=Cc2cc3c(cc2[C@@H](c2cc(OC)c(OC)c(OC)c2)[C@@H]1C(=O)OCc1ccc(Cn2cnc4c(Cl)ncnc42)cc1)OCO3	–	–
700	77	85	COc1cc([C@@H]2c3cc4c(cc3C=C(C=O)[C@H]2C(=O)OCc2ccc(CBr)cc2)OCO4)cc(OC)c1OC	–	–
160	140	140	COc1cc([C@@H]2c3cc4c(cc3[C@H](O)[C@@H](CO)[C@H]2C(=O)OCCCBr)OCO4)cc(OC)c1OC	–	–
